Laboratory results from ChEMBL document CHEMBL1154719, “Click chemistry: studies on the synthesis of novel fluorous tagged triazol-4-yl substituted quinazoline derivatives and their biological evaluation--theoretical and experimental validation” (2010).
Converted amounts (≈) assume the structure as drawn.

Assays:
Type in all cases: functional
Escherichia coli = assay: Antibacterial activity against Escherichia coli MTCC 443 by broth dilution method
In short: (§1)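 MIC by broth dilution in nutrient broth. Test bacteria were kept on nutrient agar slants and subcultured in Petri dishes before testing.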

[1] = tested on: Staphylococcus epidermidis; assay: Antibacterial activity against Staphylococcus epidermidis MTCC 435 by broth dilution method; in short: as §1
Aspergillus flavus [2] = assay: Antifungal activity against Aspergillus flavus MTCC 277 at 30 ug/ml after 48 hrs by agar cup diffusion method; details: MTCC 277, 48 h, read-out: DIZ
In short: (§2)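 Agar cup diffusion on autoclaved potato dextrose agar plates. Each plate was spread with 0.5 ml of a week-old culture, and test solutions at 30 and 100 per ml were added to cups. Plates were held at 28 °C for 48 h, and inhibition zone diameters were read in mm. Acetone served as the solvent control and amphotericin-B as the reference.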

Candida albicans [3] = assay: Antifungal activity against Candida albicans MTCC 227 at 100 ug/ml after 48 hrs by agar cup diffusion method; details: MTCC 227, 48 h, read-out: DIZ; in short: as §2
Saccharomyces cerevisiae [4] = assay: Antifungal activity against Saccharomyces cerevisiae MTCC 36 at 100 ug/ml after 48 hrs by agar cup diffusion method; details: MTCC 36, 48 h, read-out: DIZ; in short: as §2
Aspergillus niger [5] = assay: Antifungal activity against Aspergillus niger MTCC 1344 at 100 ug/ml after 48 hrs by agar cup diffusion method; details: MTCC 1344, 48 h, read-out: DIZ; in short: as §2
Rhizopus arrhizus [6] = assay: Antifungal activity against Rhizopus oryzae MTCC 262 at 30 ug/ml after 48 hrs by agar cup diffusion method; details: MTCC 262, 48 h, read-out: DIZ; in short: as §2
Staphylococcus aureus = assay: Antibacterial activity against Staphylococcus aureus MTCC 96 by broth dilution method; in short: as §1
Pseudomonas aeruginosa = assay: Antibacterial activity against Pseudomonas aeruginosa MTCC 741 by broth dilution method; in short: as §1
Diutina rugosa [7] = assay: Antifungal activity against Candida rugosa NCIM 3462 at 30 ug/ml after 48 hrs by agar cup diffusion method; details: NCIM 3462, 48 h, read-out: DIZ; in short: as §2
Diutina rugosa [8] = assay: Antifungal activity against Candida rugosa NCIM 3462 at 100 ug/ml after 48 hrs by agar cup diffusion method; details: NCIM 3462, 48 h, read-out: DIZ; in short: as §2
Saccharomyces cerevisiae [9] = assay: Antifungal activity against Saccharomyces cerevisiae MTCC 36 at 30 ug/ml after 48 hrs by agar cup diffusion method; details: MTCC 36, 48 h, read-out: DIZ; in short: as §2
Aspergillus niger [10] = assay: Antifungal activity against Aspergillus niger MTCC 1344 at 30 ug/ml after 48 hrs by agar cup diffusion method; details: MTCC 1344, 48 h, read-out: DIZ; in short: as §2
Candida albicans [11] = assay: Antifungal activity against Candida albicans MTCC 227 at 30 ug/ml after 48 hrs by agar cup diffusion method; details: MTCC 227, 48 h, read-out: DIZ; in short: as §2
Bacillus subtilis = assay: Antibacterial activity against Bacillus subtilis MTCC 441 by broth dilution method; in short: as §1
Aspergillus flavus [12] = assay: Antifungal activity against Aspergillus flavus MTCC 277 at 100 ug/ml after 48 hrs by agar cup diffusion method; details: MTCC 277, 48 h, read-out: DIZ; in short: as §2
Rhizopus arrhizus [13] = assay: Antifungal activity against Rhizopus oryzae MTCC 262 at 100 ug/ml after 48 hrs by agar cup diffusion method; details: MTCC 262, 48 h, read-out: DIZ; in short: as §2
Aspergillus flavus [14] = assay: Antifungal activity against Aspergillus flavus MTCC 277 at 50 ug/ml after 48 hrs by agar cup diffusion method; details: MTCC 277, 48 h, read-out: DIZ
In short: (§3)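 Amphotericin-B reference at 50 per ml in the agar cup assay on potato dextrose agar. Plates were spread with 0.5 ml of a week-old fungal culture, incubated at 28 °C for 48 h, and inhibition zone diameter was read in mm. Acetone served as the negative control.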

Candida albicans [15] = assay: Antifungal activity against Candida albicans MTCC 227 at 50 ug/ml after 48 hrs by agar cup diffusion method; details: MTCC 227, 48 h, read-out: DIZ; in short: as §3
Aspergillus niger [16] = assay: Antifungal activity against Aspergillus niger MTCC 1344 at 50 ug/ml after 48 hrs by agar cup diffusion method; details: MTCC 1344, 48 h, read-out: DIZ
In short: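 Agar cup diffusion on potato dextrose agar plates. 0.5 ml of a week-old A. niger culture spread over the solidified agar, then test solutions added to cups. Acetone served as negative control and amphotericin-B as positive control. Plates kept at 28 °C for 48 h. Read-out was inhibition zone diameter in mm.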

Saccharomyces cerevisiae [17] = assay: Antifungal activity against Saccharomyces cerevisiae MTCC 36 at 50 ug/ml after 48 hrs by agar cup diffusion method; details: MTCC 36, 48 h, read-out: DIZ; in short: as §3
Rhizopus arrhizus [18] = assay: Antifungal activity against Rhizopus oryzae MTCC 262 at 50 ug/ml after 48 hrs by agar cup diffusion method; details: MTCC 262, 48 h, read-out: DIZ; in short: as §3
Diutina rugosa [19] = assay: Antifungal activity against Candida rugosa NCIM 3462 at 50 ug/ml after 48 hrs by agar cup diffusion method; details: NCIM 3462, 48 h, read-out: DIZ; in short: as §3

Compound	MIC (Escherichia coli) [µg/mL]	MIC [1] [µg/mL]	MIC (Staphylococcus aureus) [µg/mL]	MIC (Pseudomonas aeruginosa) [µg/mL]	MIC (Bacillus subtilis) [µg/mL]	zone of inhibition at 30 µg/mL (Aspergillus flavus [2]) [mm]	zone of inhibition at 100 µg/mL (Candida albicans [3]) [mm]	zone of inhibition at 100 µg/mL (Saccharomyces cerevisiae [4]) [mm]	zone of inhibition at 100 µg/mL (Aspergillus niger [5]) [mm]	zone of inhibition at 100 µg/mL (Diutina rugosa [8]) [mm]	zone of inhibition at 30 µg/mL (Saccharomyces cerevisiae [9]) [mm]	zone of inhibition at 30 µg/mL (Aspergillus niger [10]) [mm]	zone of inhibition at 30 µg/mL (Candida albicans [11]) [mm]	zone of inhibition at 100 µg/mL (Aspergillus flavus [12]) [mm]	zone of inhibition at 100 µg/mL (Rhizopus arrhizus [13]) [mm]	other results
O=c1c2ccccc2nc(-c2ccccc2)n1Cc1cn(CCC(F)(F)C(F)(F)C(F)(F)C(F)(F)C(F)(F)C(F)(F)F)nn1	75 (≈ 115 µM)	150 (≈ 231 µM)	150 (≈ 231 µM)	37.5 (≈ 57.7 µM)	150 (≈ 231 µM)	8	12	12	12	10	8	9	9	12	10	
CN[C@@H]1[C@H](O[C@H]2[C@H](O[C@H]3[C@H](O)[C@@H](O)[C@H](N=C(N)N)[C@@H](O)[C@@H]3N=C(N)N)O[C@@H](C)[C@]2(O)C=O)O[C@@H](CO)[C@H](O)[C@H]1O [STREPTOMYCIN]	3.12 (≈ 5.37 µM)	1.56 (≈ 2.69 µM)	1.56 (≈ 2.68 µM)	3.12 (≈ 5.37 µM)	6.25 (≈ 10.7 µM)											
C[C@@H]1[C@H](O)[C@@H](C)/C=C/C=C/C=C/C=C/C=C/C=C/C=C/[C@H](O[C@@H]2O[C@H](C)[C@@H](O)[C@H](N)[C@@H]2O)C[C@@H]2O[C@](O)(C[C@@H](O)C[C@@H](O)[C@H](O)CC[C@@H](O)C[C@@H](O)CC(=O)O[C@H]1C)C[C@H](O)[C@H]2C(=O)O [AMPHOTERICIN B]																zone of inhibition at 50 µg/mL (Aspergillus flavus [14]): 25 mm; zone of inhibition at 50 µg/mL (Candida albicans [15]): 23.5 mm; zone of inhibition at 50 µg/mL (Aspergillus niger [16]): 25 mm; zone of inhibition at 50 µg/mL (Saccharomyces cerevisiae [17]): 22 mm; zone of inhibition at 50 µg/mL (Rhizopus arrhizus [18]): 24 mm; zone of inhibition at 50 µg/mL (Diutina rugosa [19]): 22 mm
FC(F)(F)C(F)(F)C(F)(F)C(F)(F)C(F)(F)C(F)(F)C(F)(F)C(F)(F)CCn1nncc1COc1nc(-c2ccccc2)nc2ccccc12	75 (≈ 100 µM)	9.38 (≈ 12.5 µM)	9.38 (≈ 12.5 µM)	37.5 (≈ 50 µM)	37.5 (≈ 50 µM)		12	9	12	12		8	8	9	12	

More lines, main results first:

MIC (Escherichia coli) [µg/mL]	MIC [1] [µg/mL]	MIC (Staphylococcus aureus) [µg/mL]	MIC (Pseudomonas aeruginosa) [µg/mL]	MIC (Bacillus subtilis) [µg/mL]	Compound	zone of inhibition at 30 µg/mL (Aspergillus flavus [2]) [mm]	zone of inhibition at 100 µg/mL (Candida albicans [3]) [mm]	zone of inhibition at 100 µg/mL (Saccharomyces cerevisiae [4]) [mm]	zone of inhibition at 100 µg/mL (Aspergillus niger [5]) [mm]	zone of inhibition at 100 µg/mL (Diutina rugosa [8]) [mm]	zone of inhibition at 30 µg/mL (Saccharomyces cerevisiae [9]) [mm]	zone of inhibition at 30 µg/mL (Aspergillus niger [10]) [mm]	zone of inhibition at 30 µg/mL (Candida albicans [11]) [mm]	zone of inhibition at 100 µg/mL (Aspergillus flavus [12]) [mm]	zone of inhibition at 100 µg/mL (Rhizopus arrhizus [13]) [mm]	other results
75 (≈ 288 µM)	37.5 (≈ 144 µM)	37.5 (≈ 144 µM)	37.5 (≈ 144 µM)	37.5 (≈ 144 µM)	C#CCn1c(-c2ccccc2)nc2ccccc2c1=O	9	10	12	10	12	9	7	7	12	12	zone of inhibition at 30 µg/mL (Rhizopus arrhizus [6]): 8 mm; zone of inhibition at 30 µg/mL (Diutina rugosa [7]): 8 mm
75 (≈ 117 µM)	9.38 (≈ 14.6 µM)	9.38 (≈ 14.6 µM)	37.5 (≈ 58.5 µM)	18.8 (≈ 29.2 µM)	FC(F)(F)c1nc(OCc2cn(CCC(F)(F)C(F)(F)C(F)(F)C(F)(F)C(F)(F)C(F)(F)F)nn2)c2ccccc2n1		12	9	12	9		8	8	9	9	
75 (≈ 117 µM)	150 (≈ 234 µM)	150 (≈ 234 µM)	75 (≈ 117 µM)	150 (≈ 234 µM)	O=c1c2ccccc2nc(C(F)(F)F)n1Cc1cn(CCC(F)(F)C(F)(F)C(F)(F)C(F)(F)C(F)(F)C(F)(F)F)nn1	9	9	12	9	13	9			12	13	zone of inhibition at 30 µg/mL (Rhizopus arrhizus [6]): 8 mm; zone of inhibition at 30 µg/mL (Diutina rugosa [7]): 8 mm
15 (≈ 20 µM)	75 (≈ 100 µM)	75 (≈ 100 µM)	75 (≈ 100 µM)	150 (≈ 200 µM)	O=c1c2ccccc2nc(-c2ccccc2)n1Cc1cn(CCC(F)(F)C(F)(F)C(F)(F)C(F)(F)C(F)(F)C(F)(F)C(F)(F)C(F)(F)F)nn1		9	9	9	10				9	10	
